Active and inactive are the calls of the source. The calls are words filed in the database; no cut-off is given here.
Key:
[1] = tested on: Mus musculus; experiment: Toxicity in human IGROV1 cells expressing human RFC, FRalpha and PCFT xenografted SCID mouse assessed as reversible weight loss at 25 to 40 mg/kg, iv administered on days 3, 7, 11, 15, and 19 postimplantation; assay type: organism-based, IGROV-1; set-up: dose 25-40 mg/kg, route intravenous; conditions: in vivo
Method in brief: (§1)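 Female ICR SCID mice, 10 weeks old, on a folate-deficient diet from 24 days before implant. Bilateral subcutaneous IGROV1 tumour fragments (30–60 mg, by trocar); mice pooled, then randomised. IV dosing on days 3, 7, 11, 15 and 19. Mice weighed daily; tumours measured by caliper 2–3 times weekly; mice sacrificed at 1500 mg tumour burden. Weight-loss nadir and recovery recorded.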

[2] = tested on: IGROV-1; experiment: Antiproliferative activity against human IGROV1 cells expressing human RFC, FRalpha and PCFT assessed as reduction of viable cells after 96 hrs in the presence of 200 nM folic acid; assay type: functional, cell-based; conditions: IGROV-1, 96 h
Method in brief: (§2)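 Same 96 h CellTiter-blue proliferation set-up in folate-free RPMI/10% dFBS with 2 nM leucovorin. Run in parallel incubations that included 200 nM folic acid alongside the antifolate, to establish FR-dependent uptake.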

[3] = tested on: Mus musculus; experiment: Toxicity in human IGROV1 cells expressing human RFC, FRalpha and PCFT xenografted SCID mouse assessed as weight loss at 40 mg/kg, iv administered on days 3, 7, 11, 15, and 19 postimplantation measured on day 21; assay type: organism-based, IGROV-1; set-up: dose 40 mg/kg, route intravenous; conditions: in vivo; method in brief: as §1
[4] = tested on: R2; experiment: Decrease in intracellular ATP concentration in chinese hamster R2 cells expressing human PCFT at 1 uM after 24 hrs by HPLC relative to control at pH 6.8; assay type: functional, Cricetulus griseus; set-up: scale not given: the % may be the effect or the level left
Method in brief: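 R2/hPCFT4 CHO cells seeded in folate-free RPMI 1640 with 10% dialysed FBS and 25 nM leucovorin (pH 7.2). After 24 h, switched to the same medium buffered to pH 6.8 with 25 mM PIPES/25 mM HEPES. Drug at 1 µM, or vehicle (0.5% DMSO or H2O), for 24 h. Nucleotides extracted; ATP quantified by HPLC against vehicle control.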

[5] = Antiproliferative activity against chinese hamster RT16 cells expressing human FRalpha assessed as reduction of viable cells after 96 hrs in the presence of 200 nM folic acid; assay type: functional, cell-based; conditions: Cricetulus griseus, RT16, 96 h; method in brief: as §2
[6] = Inhibition of GARFTase in chinese hamster R2 cells expressing human PCFT assessed as incorporation of [14C]glycine into [14C]formyl GAR in the presence of 4 uM azaserine; assay type: cell-based, Cricetulus griseus
[7] = tested on: Mus musculus; experiment: Toxicity in human IGROV1 cells expressing human RFC, FRalpha and PCFT xenografted SCID mouse assessed as weight loss at 25 mg/kg, iv administered on days 3, 7, 11, 15, and 19 postimplantation measured on day 8 post last treatment; assay type: organism-based, IGROV-1; set-up: dose 25 mg/kg, route intravenous; conditions: in vivo
Method in brief: (§3)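 Female ICR SCID mice (10 weeks old) were fed a folate-deficient or folate-replete diet from 24 days before implant. IGROV1 tumor fragments (30–60 mg) were implanted bilaterally s.c. by trocar, and mice were randomized. Dosing was i.v. on a Q4dx5 schedule (days 3, 7, 11, 15, 19). Mice were weighed daily to track weight-loss nadir and recovery.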

[8] = tested on: Mus musculus; experiment: Toxicity in human IGROV1 cells expressing human RFC, FRalpha and PCFT xenografted SCID mouse assessed as weight loss at 25 mg/kg, iv administered on days 3, 7, 11, 15, and 19 postimplantation measured on day 27 post last treatment; assay type: organism-based, IGROV-1; set-up: dose 25 mg/kg, route intravenous; conditions: in vivo; method in brief: as §3
[9] = tested on: Mus musculus; experiment: Toxicity in human IGROV1 cells expressing human RFC, FRalpha and PCFT xenografted SCID mouse assessed as mortality at 25 to 40 mg/kg, iv administered on days 3, 7, […], […], and […] postimplantation; assay type: organism-based, IGROV-1; conditions: in vivo
[10] = tested on: KB; experiment: Antiproliferative activity against human KB cells expressing human RFC, FRalpha and PCFT assessed as reduction of viable cells after 96 hrs; assay type: functional, cell-based
[11] = tested on: IGROV-1; experiment: Antitumor activity against human IGROV1 cells expressing human RFC, FRalpha and PCFT xenografted in standard folate diet fed SCID mouse assessed as tumor growth inhibition at 25 to 40 mg/kg, iv administered on days 3, 7, […], […], and […] postimplantation; assay type: functional; conditions: dose mg/kg 25-40
[12] = tested on: KB; experiment: Antiproliferative activity against human KB cells expressing human RFC, FRalpha and PCFT assessed as reduction of viable cells after 96 hrs in the presence of 200 nM folic acid; assay type: functional, cell-based; method in brief: as §2
[13] = tested on: Mus musculus; experiment: Toxicity in human IGROV1 cells expressing human RFC, FRalpha and PCFT xenografted SCID mouse assessed as weight loss at 25 mg/kg, iv administered on days 3, 7, 11, 15, and 19 postimplantation measured on day 13; assay type: organism-based, IGROV-1; set-up: dose 25 mg/kg, route intravenous; conditions: in vivo; method in brief: as §1
[14] = molecular target: T1, Proton-coupled folate transporter (Homo sapiens) (UniProt Q96NT5); experiment: Inhibition of human PCFT-mediated [3H]MTX uptake expressed in chinese hamster R2 cells at pH 6.8 […] relative to PMX; assay type: cell-based; conditions: concentration not given here
T1 sequence (whole entry): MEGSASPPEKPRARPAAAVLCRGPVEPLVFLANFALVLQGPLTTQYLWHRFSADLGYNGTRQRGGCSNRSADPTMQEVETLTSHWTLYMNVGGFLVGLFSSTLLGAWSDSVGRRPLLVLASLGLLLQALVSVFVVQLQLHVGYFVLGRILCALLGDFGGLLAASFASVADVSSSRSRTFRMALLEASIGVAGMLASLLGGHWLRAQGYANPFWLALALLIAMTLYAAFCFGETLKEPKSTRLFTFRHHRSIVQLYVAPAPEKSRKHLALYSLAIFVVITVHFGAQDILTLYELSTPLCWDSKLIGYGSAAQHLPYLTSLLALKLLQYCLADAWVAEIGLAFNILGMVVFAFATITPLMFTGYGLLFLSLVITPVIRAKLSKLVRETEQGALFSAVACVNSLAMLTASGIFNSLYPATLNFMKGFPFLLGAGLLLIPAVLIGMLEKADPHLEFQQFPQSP

[15] = tested on: IGROV-1; experiment: Antiproliferative activity against human IGROV1 cells expressing human RFC, FRalpha and PCFT assessed as reduction of viable cells after 96 hrs; assay type: functional, cell-based; conditions: IGROV-1, 96 h
[16] = Antiproliferative activity against chinese hamster R2(VC) cells assessed as reduction of viable cells after 96 hrs; conditions: Cricetulus griseus
[17] = Antiproliferative activity against chinese hamster PC43-10 expressing human RFC assessed as reduction of viable cells after 96 hrs; assay type: functional; conditions: Cricetulus griseus, PC43-10, 96 h
[18] = tested on: Mus musculus; experiment: Toxicity in human IGROV1 cells expressing human RFC, FRalpha and PCFT xenografted SCID mouse assessed as weight loss at 40 mg/kg, iv administered on days 3, 7, 11, 15, and 19 postimplantation measured on day 10 post last treatment; conditions: in vivo
[19] = tested on: IGROV-1; experiment: Antitumor activity against human IGROV1 cells expressing human RFC, FRalpha and PCFT xenografted in SCID mouse assessed as tumor growth inhibition at 40 mg/kg, iv administered on days 3, 7, […], […], and […] postimplantation; assay type: functional
[20] = tested on: IGROV-1; experiment: Antitumor activity against human IGROV1 cells expressing human RFC, FRalpha and PCFT xenografted in SCID mouse assessed as tumor growth inhibition at 25 mg/kg, iv administered on days 3, 7, […], […], and […] postimplantation; assay type: functional
[21] = tested on: R2; experiment: Antiproliferative activity against chinese hamster R2 cells assessed as reduction of viable cells after 96 hrs; conditions: Cricetulus griseus, R2, 96 h
[22] = tested on: R2; experiment: Antiproliferative activity against chinese hamster R2 cells expressing human PCFT assessed as growth inhibition in the presence of 320 uM AICA; assay type: functional, cell-based; conditions: Cricetulus griseus
Method in brief: (§4)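 R2/hPCFT4 cells were grown in folate-free RPMI with 25 nM leucovorin and 10% dFBS and exposed to antifolate for up to 96 h. Rescue co-incubations used thymidine (10 µM), adenosine (60 µM) and AICA (320 µM), alone or combined. Viability was read by CellTiter-blue.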

[23] = tested on: R2; experiment: Antiproliferative activity against chinese hamster R2 cells expressing human PCFT assessed as growth inhibition in the presence of 60 uM adenosine; assay type: functional, cell-based; conditions: Cricetulus griseus; method in brief: as §4
[24] = molecular target: T1, Proton-coupled folate transporter (Homo sapiens); experiment: Inhibition of human PCFT-mediated [3H]MTX uptake expressed in chinese hamster R2 cells at pH 5.5 by dixon plot analysis relative to PMX; assay type: cell-based; conditions: concentration not given here
[25] = tested on: R2; experiment: Antiproliferative activity against chinese hamster R2 cells expressing human PCFT assessed as inhibition of colony formation after 10 to 14 days; assay type: functional, cell-based, Cricetulus griseus

Compound: Nc1nc2[nH]c(CCCc3ccc(C(=O)N[C@@H](CCC(=O)O)C(=O)O)s3)cc2c(=O)[nH]1
- Activity [1]: 2.7%
- IC50 [2]: > 1000 nM
- Activity [3]: 9.4%
- Activity [4]: 90%
- IC50 [5]: > 1000 nM
- IC50 [6]: 0.69 nM
- Activity [7]: Non-toxic
- Activity [8]: Non-toxic
- Activity [9]: Non-toxic
- IC50 [10]: 0.26 nM
- T/C [11]: 67%
- IC50 [12]: > 1000 nM
- Activity [13]: 6.3%
- inhibition [14]: 18%
- IC50 [15]: 0.55 nM
- IC50 [16]: 288 nM
- IC50 [17]: 101 nM
- Activity [18]: Non-toxic
- T/C [19]: 14%
- T/C [20]: 16%
- IC50 [21]: 274 nM
- Activity [22]: inactive
- Activity [23]: inactive
- inhibition [24]: 35%
- IC50 [25]: 1.4 nM
